According to ChEMBL document CHEMBL1208762, “Enhanced selectivity profile of pyrazole-urea based DFG-out p38alpha inhibitors” (Bioorg Med Chem Lett, 2010):
In brackets after ≈: the same amount, converted by molar mass.

Key:
[1] = biological target: T1, Mitogen-activated protein kinase 14 (Homo sapiens, UniProt Q16539); assay: Inhibition of active p38alpha
How it was run: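 Compound preincubated with active p38α; kinase activity then read by adding MK2 and its substrate (cascade format). IC50 is the mean of three experiments, SD <15%.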

[2] = biological target: T1, Mitogen-activated protein kinase 14; assay: Inhibition of unactive p38alpha
How it was run: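 Unactive p38α preincubated with compound, then activated by MKK6 and diluted into an MK2 plus substrate mixture (cascade format). IC50 is the mean of three experiments, SD <15%.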

[3] = Permeability of the compound by PAMPA method; format: ADME
CYP3A4 = CYP3A4 (Homo sapiens, UniProt P08684); assay: Inhibition of CYP3A4 at 3 uM; format: ADME
How it was run: (§1)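 Compound tested at 3 µM against a cocktail of CYP1A2, 2C9, 2D6 and 3A4; the result is given as % inhibition for each isoform.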

[4] = Solubility of the compound in phosphate buffer at pH 6.5 by turbidimetric; format: physicochemical
How it was run: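 Kinetic solubility measured turbidimetrically in phosphate buffer at pH 6.5. The value is reported as a range between the minimum and maximum kinetic solubility, in µM.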

CYP2D6 = CYP2D6 (Homo sapiens, UniProt P10635); assay: Inhibition of CYP2D6 at 3 uM; format: ADME; how it was run: as §1
CYP1A2 = biological target: T2, CYP1A2 (Homo sapiens, UniProt P05177); assay: Inhibition of CYP1A2 at 3 uM; format: ADME; how it was run: as §1
T2 sequence (P05177 whole entry): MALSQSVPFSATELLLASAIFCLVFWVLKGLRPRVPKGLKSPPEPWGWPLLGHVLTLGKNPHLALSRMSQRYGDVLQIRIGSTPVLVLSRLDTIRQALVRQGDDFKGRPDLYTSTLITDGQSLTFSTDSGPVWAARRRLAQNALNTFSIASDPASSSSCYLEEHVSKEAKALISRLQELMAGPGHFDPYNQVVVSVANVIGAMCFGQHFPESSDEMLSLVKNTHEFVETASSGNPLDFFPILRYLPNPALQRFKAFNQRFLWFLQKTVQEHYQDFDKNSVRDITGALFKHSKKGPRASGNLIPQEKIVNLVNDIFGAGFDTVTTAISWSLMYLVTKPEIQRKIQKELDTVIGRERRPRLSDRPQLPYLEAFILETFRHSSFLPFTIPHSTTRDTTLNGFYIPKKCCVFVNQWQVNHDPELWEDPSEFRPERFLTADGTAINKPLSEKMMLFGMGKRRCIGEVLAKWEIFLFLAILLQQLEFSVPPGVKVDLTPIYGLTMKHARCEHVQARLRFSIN

hERG (KCNH2) = hERG (KCNH2) (Homo sapiens, UniProt Q12809); assay: Displacement of [3H]dofetilide from human ERG at 10 uM; conditions: probe [3H]dofetilide
CYP2C9 = CYP2C9 (Homo sapiens, UniProt P11712); assay: Inhibition of CYP2C9 at 3 uM; format: ADME; how it was run: as §1
Sequence of CYP2C9 (P11712 whole entry): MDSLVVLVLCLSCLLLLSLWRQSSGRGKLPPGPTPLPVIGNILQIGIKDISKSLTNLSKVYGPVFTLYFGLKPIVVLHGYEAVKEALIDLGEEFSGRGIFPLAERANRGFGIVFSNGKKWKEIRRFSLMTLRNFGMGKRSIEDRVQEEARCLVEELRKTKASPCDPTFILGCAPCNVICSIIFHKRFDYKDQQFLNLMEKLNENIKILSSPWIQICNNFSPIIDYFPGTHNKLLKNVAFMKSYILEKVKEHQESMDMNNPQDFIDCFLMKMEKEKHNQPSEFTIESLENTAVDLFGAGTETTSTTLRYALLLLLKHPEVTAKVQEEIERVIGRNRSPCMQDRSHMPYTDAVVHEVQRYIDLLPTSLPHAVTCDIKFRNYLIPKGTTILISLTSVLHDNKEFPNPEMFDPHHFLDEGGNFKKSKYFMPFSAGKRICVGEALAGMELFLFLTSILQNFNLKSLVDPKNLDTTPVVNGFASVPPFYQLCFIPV

Sequence of CYP2D6 (P10635 whole entry): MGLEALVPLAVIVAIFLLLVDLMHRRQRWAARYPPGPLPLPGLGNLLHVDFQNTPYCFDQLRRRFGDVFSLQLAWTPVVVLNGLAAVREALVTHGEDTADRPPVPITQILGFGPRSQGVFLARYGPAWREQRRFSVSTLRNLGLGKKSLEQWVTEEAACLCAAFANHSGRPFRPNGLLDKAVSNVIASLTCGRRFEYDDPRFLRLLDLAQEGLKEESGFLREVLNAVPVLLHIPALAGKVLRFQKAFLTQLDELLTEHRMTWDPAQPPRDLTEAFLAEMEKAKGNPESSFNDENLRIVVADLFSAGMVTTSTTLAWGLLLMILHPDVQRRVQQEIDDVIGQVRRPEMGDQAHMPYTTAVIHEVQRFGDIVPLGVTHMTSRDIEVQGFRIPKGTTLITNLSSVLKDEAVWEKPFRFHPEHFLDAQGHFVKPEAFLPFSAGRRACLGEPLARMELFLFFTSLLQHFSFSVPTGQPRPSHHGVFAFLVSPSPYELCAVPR
Sequence of hERG (KCNH2) (Q12809 whole entry): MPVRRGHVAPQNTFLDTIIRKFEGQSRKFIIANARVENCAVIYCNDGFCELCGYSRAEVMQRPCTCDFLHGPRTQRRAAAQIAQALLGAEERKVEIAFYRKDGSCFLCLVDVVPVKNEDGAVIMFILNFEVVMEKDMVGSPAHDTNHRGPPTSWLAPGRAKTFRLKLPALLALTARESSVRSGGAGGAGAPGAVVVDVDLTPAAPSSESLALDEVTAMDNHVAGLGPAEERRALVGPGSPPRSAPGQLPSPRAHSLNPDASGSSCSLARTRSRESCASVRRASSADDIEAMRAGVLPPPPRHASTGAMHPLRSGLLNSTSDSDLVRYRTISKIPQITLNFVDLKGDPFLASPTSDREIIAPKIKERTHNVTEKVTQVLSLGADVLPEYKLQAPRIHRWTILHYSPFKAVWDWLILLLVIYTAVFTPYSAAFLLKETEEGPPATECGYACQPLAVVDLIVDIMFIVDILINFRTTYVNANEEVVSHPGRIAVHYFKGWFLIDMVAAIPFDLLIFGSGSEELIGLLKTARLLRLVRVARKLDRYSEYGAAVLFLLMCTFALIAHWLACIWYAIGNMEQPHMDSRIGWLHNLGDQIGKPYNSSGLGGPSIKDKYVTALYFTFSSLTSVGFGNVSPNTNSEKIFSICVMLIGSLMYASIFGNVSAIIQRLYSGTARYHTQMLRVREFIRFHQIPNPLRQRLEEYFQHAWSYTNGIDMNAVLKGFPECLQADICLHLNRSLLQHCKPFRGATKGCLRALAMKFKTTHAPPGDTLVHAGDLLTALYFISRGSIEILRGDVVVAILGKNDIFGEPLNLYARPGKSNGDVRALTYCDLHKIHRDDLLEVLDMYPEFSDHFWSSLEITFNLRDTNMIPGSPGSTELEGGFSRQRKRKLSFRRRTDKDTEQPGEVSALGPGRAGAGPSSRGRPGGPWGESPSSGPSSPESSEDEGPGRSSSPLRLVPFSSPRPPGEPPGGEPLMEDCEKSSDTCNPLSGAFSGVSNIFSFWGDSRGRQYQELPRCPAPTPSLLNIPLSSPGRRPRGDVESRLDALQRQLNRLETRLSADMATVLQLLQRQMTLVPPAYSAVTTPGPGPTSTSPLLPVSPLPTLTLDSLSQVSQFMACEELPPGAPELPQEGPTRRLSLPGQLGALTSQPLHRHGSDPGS
Sequence of CYP3A4 (P08684 whole entry, canonical isoform): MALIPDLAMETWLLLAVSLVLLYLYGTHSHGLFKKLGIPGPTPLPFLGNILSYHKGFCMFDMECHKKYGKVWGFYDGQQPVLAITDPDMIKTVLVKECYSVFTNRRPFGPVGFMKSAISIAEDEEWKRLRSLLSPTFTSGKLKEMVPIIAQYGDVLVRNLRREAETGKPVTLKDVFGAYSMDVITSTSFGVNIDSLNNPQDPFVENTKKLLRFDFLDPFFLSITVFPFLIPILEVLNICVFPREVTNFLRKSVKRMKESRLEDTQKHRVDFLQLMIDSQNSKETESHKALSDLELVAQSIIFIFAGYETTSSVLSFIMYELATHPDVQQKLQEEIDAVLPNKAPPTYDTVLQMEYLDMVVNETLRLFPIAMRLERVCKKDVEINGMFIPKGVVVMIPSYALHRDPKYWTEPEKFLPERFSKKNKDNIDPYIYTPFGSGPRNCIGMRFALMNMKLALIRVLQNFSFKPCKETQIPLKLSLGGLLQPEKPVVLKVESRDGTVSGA
T1 sequence (Q16539 whole entry): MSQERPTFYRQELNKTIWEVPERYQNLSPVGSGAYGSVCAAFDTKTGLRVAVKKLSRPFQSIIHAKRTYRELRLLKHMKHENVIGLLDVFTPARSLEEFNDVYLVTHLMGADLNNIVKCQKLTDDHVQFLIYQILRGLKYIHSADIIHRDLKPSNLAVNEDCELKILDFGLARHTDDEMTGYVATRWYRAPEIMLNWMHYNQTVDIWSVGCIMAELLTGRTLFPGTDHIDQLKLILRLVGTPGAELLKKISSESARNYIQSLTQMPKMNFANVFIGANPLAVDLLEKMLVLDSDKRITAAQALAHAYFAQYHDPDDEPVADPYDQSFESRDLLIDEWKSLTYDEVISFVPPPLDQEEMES

IC50 [1] [nM] | IC50 [2] [nM] | SMILES | further results
> 16700 | 2850 | CC(C)(C)c1cc(NC(=O)Nc2ccccc2)n(-c2cccc(CN)c2)n1 | 
2300 | 176 | CC(C)(C)c1cc(NC(=O)Nc2ccccc2)n(-c2cccc(CNC(=O)CN)c2)n1 | 
287 | 176 | COC(=O)NCC(=O)NCc1cccc(-n2nc(C(C)(C)C)cc2NC(=O)Nc2ccccc2)c1 | 
332 | 68 | CC(C)(C)c1cc(NC(=O)Nc2ccccc2)n(-c2cccc(CNC(=O)CNC=O)c2)n1 | 
34 | 6 | CC(=O)NCC(=O)NCc1cccc(-n2nc(C(C)(C)C)cc2NC(=O)Nc2ccccc2)c1 | Papp [3]: 7.38 ×10⁻⁶ cm/s; inhibition at 3 µM (CYP3A4): 0%; solubility kinetic [4]: > 200 µM; inhibition at 3 µM (CYP2D6): 2%; inhibition at 3 µM (CYP1A2): 5%; inhibition at 10 µM (hERG (KCNH2)): -11%; inhibition at 3 µM (CYP2C9): 0%
441 | 169 | CC(C)(C)c1cc(NC(=O)Nc2ccccc2)n(-c2cccc(CNC(=O)CNC(=O)c3ccccc3)c2)n1 | 
205 | 51 | CC(C)(C)c1cc(NC(=O)Nc2ccccc2)n(-c2cccc(CNC(=O)CNC(=O)c3cccnc3)c2)n1 | 
243 | 38 | Cc1cc(C(=O)NCC(=O)NCc2cccc(-n3nc(C(C)(C)C)cc3NC(=O)Nc3ccccc3)c2)no1 | 
88 | 18 | CC(C)(C)c1cc(NC(=O)Nc2ccccc2)n(-c2cccc(CNC(=O)CNC(=O)c3ccco3)c2)n1 | 
480 | 168 | CC(=O)NC(C)C(=O)NCc1cccc(-n2nc(C(C)(C)C)cc2NC(=O)Nc2ccccc2)c1 (stereo not given) | 
4550 | 715 | CC(=O)NC1(C(=O)NCc2cccc(-n3nc(C(C)(C)C)cc3NC(=O)Nc3ccccc3)c2)CCCC1 | 
649 | 108 | CC(C)(C)c1cc(NC(=O)Nc2ccccc2)n(-c2cccc(CNC(=O)CNS(C)(=O)=O)c2)n1 | 
1600 | 211 | CC(=O)NCC(=O)N(C)Cc1cccc(-n2nc(C(C)(C)C)cc2NC(=O)Nc2ccccc2)c1 | 
296 | 68 | CC(C)(C)c1cc(NC(=O)Nc2ccccc2)n(-c2cccc(CNC(=O)CN3CCCC3=O)c2)n1 | 
599 | 185 | CC(C)(C)c1cc(NC(=O)Nc2ccccc2)n(-c2cccc(CNC(=O)CN3CCOC3=O)c2)n1 | 
63 | 16 | CC(C)(C)c1cc(NC(=O)Nc2ccccc2)n(-c2cccc(CNC(=O)Cn3ccccc3=O)c2)n1 | Papp [3]: 12.9 ×10⁻⁶ cm/s; inhibition at 3 µM (CYP3A4): 30%; solubility kinetic [4]: 50 µM (≈ 24.9 µg/mL); inhibition at 3 µM (CYP2D6): 21%; inhibition at 3 µM (CYP1A2): 4%; inhibition at 10 µM (hERG (KCNH2)): 9%; inhibition at 3 µM (CYP2C9): 6%
536 | 231 | CC(C)(C)c1cc(NC(=O)Nc2ccccc2)n(-c2cccc(CNC(=O)Cn3ccnc3)c2)n1 | 
677 | 132 | Cc1nccn1CC(=O)NCc1cccc(-n2nc(C(C)(C)C)cc2NC(=O)Nc2ccccc2)c1 | 
135 | 48.8 | CC(C)(C)c1cc(NC(=O)Nc2ccccc2)n(-c2cccc(CNC(=O)Cn3cccn3)c2)n1 | 
201 | 27.9 | Cc1ccn(CC(=O)NCc2cccc(-n3nc(C(C)(C)C)cc3NC(=O)Nc3ccccc3)c2)n1 | Papp [3]: 4.8 ×10⁻⁶ cm/s; inhibition at 3 µM (CYP3A4): 26%; solubility kinetic [4]: 100 µM (≈ 48.6 µg/mL); inhibition at 3 µM (CYP2D6): 18%; inhibition at 3 µM (CYP1A2): 4%; inhibition at 10 µM (hERG (KCNH2)): 3%; inhibition at 3 µM (CYP2C9): 5%
331 | 78.2 | Cc1cc(C)n(CC(=O)NCc2cccc(-n3nc(C(C)(C)C)cc3NC(=O)Nc3ccccc3)c2)n1 | 
393 | 37 | CC(C)(C)c1cc(NC(=O)Nc2ccccc2)n(-c2cccc(CNC(=O)CCC(=O)O)c2)n1 | 
3680 | 39 | CC(C)(CC(=O)NCc1cccc(-n2nc(C(C)(C)C)cc2NC(=O)Nc2ccccc2)c1)C(=O)O | 
1100 | 30 | CC(C)(C)c1cc(NC(=O)Nc2ccccc2)n(-c2cccc(CNC(=O)C3C[C@H]3C(=O)O)c2)n1 (stereo not given in full) | 
3360 | 57 | CC(C)(C)c1cc(NC(=O)Nc2ccccc2)n(-c2cccc(CNC(=O)C3CCCC[C@H]3C(=O)O)c2)n1 (stereo not given in full) | 
737 | 14 | CC(C)(C)c1cc(NC(=O)Nc2ccccc2)n(-c2cccc(CNC(=O)C3CC=CC[C@H]3C(=O)O)c2)n1 (stereo not given in full) | 
6 | 5 | CC(C)(C)c1cc(NC(=O)Nc2cccc3ccccc23)n(-c2cccc(CNC(=O)CCC(=O)O)c2)n1 | 
